What is called stoichiometry N is the number of molecules, sites or subunits per partner or assembly.

Changes are numbered by the printed parent chain. In names and notes the source's numbering stands. Entries after “also recorded” stand apart in the source; their conditions may differ.

The values that follow come from PMC12429009 (The FASEB Journal, 2025).

Series [1] relates to 14‐3‐3. The conditions noted are these: cited from earlier work.
A short description of series [2]: Gel filtration, Hiload 16/600 Superdex 200. It counts as physicochemical. The gist of the method:
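After His‐tag removal with TEV protease, untagged 14‐3‐3ζ WT or mutant protein from E. coli BL21 DE3 was run on the Superdex 200 column in 50 mM Tris/Cl pH 8.0, 400 mM NaCl, 10% glycerol. Peak fractions collected and elution profile recorded.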

Series [3] in a line: Oligomeric status by native PAGE. It counts as physicochemical. The conditions noted are these: 15 μg protein, 10% native gel (legend: 12%), Coomassie blue. A digest of the protocol:
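Purified untagged 14‐3‐3ζ WT and mutant apoproteins (E. coli‐expressed, Ni‐NTA plus size exclusion, TEV‐cleaved), buffer‐exchanged into 50 mM Na‐HEPES pH 8.0, 150 mM NaCl, 10% glycerol, then run under nondenaturing conditions. Migration read as monomer or dimer.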

Series [4] deals with T1, 14-3-3ζ WT (human), P63104.
T1 chain: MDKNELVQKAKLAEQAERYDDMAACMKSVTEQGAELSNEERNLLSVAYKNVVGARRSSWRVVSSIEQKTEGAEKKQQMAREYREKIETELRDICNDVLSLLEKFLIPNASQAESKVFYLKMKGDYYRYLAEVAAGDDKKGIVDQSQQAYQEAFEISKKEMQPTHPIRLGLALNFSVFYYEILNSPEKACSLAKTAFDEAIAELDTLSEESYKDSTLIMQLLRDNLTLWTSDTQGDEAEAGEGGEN
Description: native gel or EMSA. To be noted: remark: other sources report otherwise. For orientation: In EMSA bound probe runs differently from free probe, usually more slowly.

The series “native gel or EMSA” concerns the molecule itself. Description: native gel or EMSA.
Series [5] relates to 14‐3‐3ζ WT and mutant proteins. Description: ATPase activity. In kind it is biochemical, human. To be noted: 10 μM protein, 1 mM ATP, 37°C, 2 h; three independent experiments.
The test system of series [6] is 14‐3‐3. To be noted: ref 16 (Ramteke et al.); cited from earlier work.
Series [7] has as its system FAM‐labeled peptides (mode2 phosphopeptide). Description: Peptide binding ability of 14‐3‐3ζ mutant proteins by fluorescence polarization. The conditions noted are these: FP; FAM‐labeled peptide 62.5 nM, protein 8 to 0.0625 μM, 25°C, 30 min. The gist of the method:
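Untagged 14‑3‑3ζ mutants (E. coli BL21 DE3; Ni‑NTA, SEC, TEV cleavage) in 50 mM Na‑HEPES pH 8.0, 150 mM NaCl, 10% glycerol. Protein titrated 8 to 0.0625 μM against constant 62.5 nM N‑terminal FAM‑labeled phosphopeptide. Incubated 30 min at 25°C in the dark before anisotropy reading; K_D fitted.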
(In general: Polarisation of emitted light reports the rotation of a fluorescent probe.)

The nature of series [8]: Thermal stability by nano‐DSF. It counts as physicochemical.

With `Nc1ncnc2c1ncn2[C@@H]1O[C@H](COP(=O)(O)O)[C@@H](O)[C@H]1O` [AMP], in the series on 14‐3‐3 [1], the “binding to 14‐3‐3 alone” value was “Neither AMP nor the nonphospho ChREBP peptide alone can bind strongly to the 14‐3‐3” and the “effect of AMP on 14‐3‐3‐ChREBP peptide complex” value is reported as “stabilizes 14‐3‐3‐ChREBP peptide‐complex”. Turning to “14‐3‐3ζ WT: wild-type 14‐3‐3ζ protein expressed in E. coli”, in [2], the “gel filtration elution volume” value was 68 mL. Further, the “migration on native PAGE / oligomeric state” value in series [3] is on record as “migrated as dimers”.

B1: 14-3-3ζ WT, P63104 1-245 (natural protein)
chain: T1 chain
For B1, the stoichiometry N in [4] amounted to 2.

B2: 14-3-3ζ N173V (natural protein, human, UniProt P63104 1-245, looked up)
chain: T1 chain with N173V
With B2, in the series “native gel or EMSA”, the “stoichiometry N” value amounted to 2.

B3: Y82AN173V: 14‐3‐3ζ double mutant, monomer (protein)
chain: T1 chain with Y82A, N173V
modifications: left off: His6, end not stated, cleaved
Consider B3, for which the “migration on native PAGE / oligomeric state” value in series [3] is reported as “could be monomeric in nature”. For the same molecule, in series [5], the “ATPase activity (in words, compared with WT)” value was “some ATPase activity (less than the WT)”; the “ATPase activity as percentage of the N173V mutant” value worked out at 20%; the “reduction in ATPase activity compared with N173V” value came to 80%.

B4: D124A (protein)
chain: T1 chain with D124A
modifications: left off: His6, end not stated, cleaved
For the molecule B4, in the series with 14‐3‐3 [6], the “ATPase activity (earlier study)” value is on record as “increase in ATPase activity”. In series [7], the “peptide binding of 14‐3‐3ζ mutant protein (in words)” value (“peptide binding” below) was “defective in peptide binding”. Besides, the “migration on native PAGE / oligomeric state” value in series [3] is recorded as “migrated as dimers”. Moreover, in series [5], the “ATPase activity (in words, compared with WT)” value is “higher than that of the WT protein; also recorded: enhanced ATPase activity”.

B5: 14-3-3ζ F117AN173V (natural protein, human, UniProt P63104 1-245, looked up)
chain: T1 chain with F117A, N173V
As for B5, the “stoichiometry N” value in the series “native gel or EMSA” stood at 2.

B6: E180AN173V: 14‐3‐3ζ double mutant (protein)
chain: T1 chain with N173V, E180A
modifications: left off: His6, end not stated, cleaved
Take B6: the “thermal stability (in words)” value in series [8] is “most unstable and prone to aggregation”. Besides, in [3], the “migration on native PAGE / oligomeric state” value is on record as “migrated as dimers”.

B7: Y82A: 14‐3‐3ζ mutant, monomer, ATPase null mutant (protein)
chain: T1 chain with Y82A
modifications: left off: His6, end not stated, cleaved
With B7, the “gel filtration elution volume” value in [2] was found to be 74 mL. For the same molecule, the “peptide binding” value in series [7] is given as “bound the peptide with comparable affinity to the WT; also recorded: bind all peptides with the same affinity as the WT”. Further, the “migration on native PAGE / oligomeric state” value in [3] is given as “could be monomeric in nature”. Moreover, the “ATPase activity (in words, compared with WT)” value in series [5] is on record as “near background luminescence readings‐ it is practically an ATPase null mutant”.

B8: E131AE180A: 14‐3‐3ζ double mutant (protein, UniProt P63104 1-245, looked up, variant E131A E180A)
14-3-3 protein zeta/delta: T1 chain with E131A, E180A
Regarding B8, in [5], the “ATPase activity (in words, compared with WT)” value is given as “decreased dramatically”.

B9: N173V (protein)
chain: T1 chain with N173V
modifications: left off: His6, end not stated, cleaved
As for B9, the “thermal stability (in words)” value in [8] is reported as “more stable than the D124A”. In series [7], the “peptide binding” value is listed as “defective in peptide binding assays; also recorded: binds less well to the phosphopeptide ligands”. Besides, the “migration on native PAGE / oligomeric state” value in series [3] was “migrated as dimers”. Besides, the “ATPase activity (in words, compared with WT)” value in series [5] is “had increased ATPase activity and has more affinity for ATP; also recorded: enhanced ATPase activity”.

B10: E180A: 14‐3‐3ζ amphipathic pocket mutant (protein)
chain: T1 chain with E180A
modifications: left off: His6, end not stated, cleaved
For B10, in [3], the “migration on native PAGE / oligomeric state” value is listed as “migrated as dimers”. In addition, the “ATPase activity (in words, compared with WT)” value in series [5] is on record as “made no difference to the ATPase activity”.

B11: 14-3-3ζ E131A (natural protein, human, UniProt P63104 1-245, looked up)
chain: T1 chain with E131A
As for B11, the “stoichiometry N” value in the series “native gel or EMSA” is 2.

B12: R55A: 14‐3‐3ζ dimer interface mutant (protein)
chain: T1 chain with R55A
modifications: left off: His6, end not stated, cleaved
Take B12: the “ATPase activity (earlier study)” value in the series on 14‐3‐3 [6] is “reduction in ATP binding and hydrolysis; also recorded: ATPase defective mutant; also recorded: decrease in the ATPase activity”. Also, the “peptide binding” value in series [7] is listed as “bind all peptides with the same affinity as the WT”. The “migration on native PAGE / oligomeric state” value in series [3] is reported as “migrated as dimers”.

B13: 14-3-3ζ E180AN173V (natural protein, human, UniProt P63104 1-245, looked up)
chain: T1 chain with N173V, E180A
Regarding B13, in the series “native gel or EMSA”, the “stoichiometry N” value is 2.

B14: E131A (protein)
chain: T1 chain with E131A
modifications: left off: His6, end not stated, cleaved
Take B14: in series [3], the “migration on native PAGE / oligomeric state” value was “migrated as dimers”. In [5], the “ATPase activity (in words, compared with WT)” value is on record as “made no difference to the ATPase activity”.

B15: E131AN173V: 14‐3‐3ζ double mutant (protein)
chain: T1 chain with E131A, N173V
modifications: left off: His6, end not stated, cleaved
On to B15, for which the “migration on native PAGE / oligomeric state” value in [3] is “migrated as dimers”.

B16: 14-3-3ζ D124A (natural protein, human, UniProt P63104 1-245, looked up)
chain: T1 chain with D124A
In the case of B16, the “stoichiometry N” value in “native gel or EMSA” amounted to 2.

B17: F117AN173V (protein)
chain: T1 chain with F117A, N173V
modifications: left off: His6, end not stated, cleaved
Consider B17, for which, in series [3], the “migration on native PAGE / oligomeric state” value is on record as “migrated as dimers”.

B18: 14-3-3ζ E131AN173V (natural protein, human, UniProt P63104 1-245, looked up)
chain: T1 chain with E131A, N173V
On to B18, for which the “stoichiometry N” value in the series “native gel or EMSA” is 2.

B19: 14-3-3ζ R55A (natural protein, human, UniProt P63104 1-245, looked up)
chain: T1 chain with R55A
For the molecule B19, in the series “native gel or EMSA”, the “stoichiometry N” value came to 2.

B20: 14-3-3ζ E180A (natural protein, human, UniProt P63104 1-245, looked up)
chain: T1 chain with E180A
Consider B20, for which, in “native gel or EMSA”, the “stoichiometry N” value is 2.
